# Assay results from ChEMBL document CHEMBL1629587, “Discovery of a small-molecule inhibitor of {beta}-1,6-glucan synthesis” (2009).
# The source made the active and inactive calls. No cut-off for these calls is given here.
# Assays:
# [1] = tested on: Candida albicans; assay: Antifungal activity against Candida albicans ATCC MYA-573 after 24 hrs by microdilution method; format: functional; conditions: ATCC MYA-573, 24 h
# Method in brief: (§1)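 CLSI broth microdilution run at 30°C instead of standard temperature; starting inoculum 1 × 10^3 to 3 × 10^3 cells/ml; DMSO under 1% final. Endpoints: MIC-0 = lowest concentration giving an optically clear well; MIC-2 = 50% drop versus drug-free control in absorbance at 570 nm with alamar blue redox indicator, used because treated cells clump.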
# [2] = tested on: Nakaseomyces glabratus; assay: Antifungal activity against Candida glabrata ATCC 200918 after 24 hrs by microdilution method; format: functional; conditions: ATCC 200918, 24 h; method in brief: as §1
# [3] = tested on: Pichia kudriavzevii; assay: Antifungal activity against Candida krusei TIMM0269 after 24 hrs by microdilution method; format: functional; conditions: TIMM0269, 24 h; method in brief: as §1
# [4] = tested on: Kluyveromyces marxianus; assay: Antifungal activity against Candida kefyr ATCC 46764 after 24 hrs by microdilution method; format: functional; conditions: ATCC 46764, 24 h; method in brief: as §1
# [5] = tested on: Trichosporon asahii; assay: Antifungal activity against Trichosporon asahii ATCC 90039 after 24 hrs by microdilution method; format: functional; conditions: ATCC 90039, 24 h; method in brief: as §1
# [6] = tested on: Aspergillus fumigatus; assay: Antifungal activity against Aspergillus fumigatus ATCC 36607 after 24 hrs by microdilution method; format: functional; conditions: ATCC 36607, 24 h; method in brief: as §1
# [7] = tested on: Nakaseomyces glabratus; assay: Induction of multibudding phenotype in Candida glabrata IFO0622 after 18 hrs by microscopy; format: functional, organism-based
# Method in brief: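 Exponential-phase cells suspended in RPMI 1640 with or without drug (2 μg/ml shown), shaken gently 18 h at 30°C, fixed in 3% glutaraldehyde in 0.1 M phosphate buffer, inspected by inverted light microscopy.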
# [8] = tested on: Candida albicans; assay: Inhibition of hyphal elongation of Candida albicans ATCC 24433 at 4 ug/ml after 6 hrs by microscopy; format: functional, organism-based
# Method in brief: (§2)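 Hyphae induced in HFM-7 medium (Lee's medium also used) on type I collagen-coated wells, drug 0, 1, 4 or 16 μg/ml; static culture at 37°C, viewed by light microscopy after 6 h or 24 h.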
# [9] = tested on: Candida albicans; assay: Inhibition of hyphal elongation of Candida albicans ATCC 24433 at 4 ug/ml after 24 hrs by microscopy; format: functional, organism-based; method in brief: as §2
# [10] = tested on: Cryptococcus neoformans; assay: Antifungal activity against Cryptococcus neoformans ATCC 90112 at 32 ug/ml after 24 hrs by microdilution method; format: functional, organism-based; method in brief: as §1
# [11] = tested on: Saccharomyces cerevisiae; assay: Inhibition of mannan synthesis in Saccharomyces cerevisiae AY-10 assessed as reduction in [14C]glucose incorporation at 0.078 to 1.25 ug/ml after 3 hrs; format: functional, organism-based
# Method in brief: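 Exponential cells in RPMI 1640 at A595 about 0.6, pulse-labelled with [14C]glucose 2 μCi/ml plus drug at 30°C, sampled at 1 and 3 h. Cell wall fractionated: mannan from 3% NaOH extracts at 80°C by Fehling's reaction; residue digested with Zymolyase 100T (1 mg/ml), insoluble part = chitin; β-1,3-glucan = total glucan minus dialysed β-1,6-glucan. Scintillation counting; % change versus untreated.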
# [12] = tested on: Saccharomyces cerevisiae; assay: Fungicidal activity against Saccharomyces cerevisiae AY-10-R11 mutant after 24 hrs by microdilution method; format: functional; conditions: AY-10-R11, 24 h
# [13] = tested on: Saccharomyces cerevisiae; assay: Fungicidal activity against Saccharomyces cerevisiae AY-10-R15 mutant after 24 hrs by microdilution method; format: functional; conditions: AY-10-R15, 24 h
# [14] = tested on: Escherichia coli; assay: Antibacterial activity against Escherichia coli NIHJ; format: functional
# [15] = tested on: Nakaseomyces glabratus; assay: Fungistatic activity aganist Candida glabrata IFO0622assessed as growth inhibition at 1 to 16 ug/ml by time-kill study; format: functional, organism-based; conditions: IFO0622
# Method in brief: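 Exponentially growing cells suspended at 1 × 10^4 cells/ml in RPMI 1640 with or without drug, shaken gently at 30°C; samples taken at 2, 4, 8, 24 and 48 h, diluted and spread on SDA, colonies counted after overnight incubation at 30°C to give viable cell numbers.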
compound,measurement,setting,value
CCc1c(C)c(C#N)c2nc3ccccc3n2c1NCCN(CC)CC,MIC,[1],32 µg/mL
same,MIC50,[1],16 µg/mL
same,MIC,[2],4 µg/mL
same,MIC50,[2],4 µg/mL
same,MIC,[3],16 µg/mL
same,MIC50,[3],8 µg/mL
same,MIC,[4],2 µg/mL
same,MIC50,[4],1 µg/mL
same,MIC,[5],> 32 µg/mL
same,MIC50,[5],> 32 µg/mL
same,MIC,[6],> 32 µg/mL
same,MIC50,[6],> 32 µg/mL
same,Activity,[7],Active
same,inhibition,[8],Active
same,inhibition,[9],Active
same,Activity,[10],inactive
same,inhibition,[11],inactive
same,MIC,[12],8 µg/mL
same,MIC,[13],> 64 µg/mL
same,MIC,[14],> 32 µg/mL
same,Activity,[15],Dose-dependent effect
